Shown are actives, neighbours in structure and some others; about 2% of the full set was active somewhere.
SR-BI uptake up = activators of SR-BI mediated HDL lipid uptake; CHO ldlA[mSR-BI] cells, DiI-HDL uptake fluorescence, 3 h; 100 = double the neutral-control signal; activation, % at 12.5 µM; hit rate 0.096% among 320,000; AID 504775;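 active = mean replicate activation of at least 60% and every replicate at or above 60%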
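Test system: SR-BI-overexpressing, LDLR-lacking CHO cells. Measured by: DiI fluorescence, bottom read. Medium: Ham's F12 with 0.5% BSA, HEPES 25 mM, pH 7.4. Timing: 3 h uptake period with compound, 37 °C.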
SR-BI HDL uptake = inhibitors of mouse SR-BI mediated HDL lipid uptake; Q61009; ldlA[mSR-BI] CHO cells, DiI-HDL uptake fluorescence, 3 h; inhibition, % at 12.5 µM; hit rate 0.96% among 320,000;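 active = mean replicate inhibition of at least 70% and a set share of replicates each scoring 70 or more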
CDK5 p35 inh = blocks human CDK5/p35 kinase activity; Recombinant CDK5/p35, ADP-Glo luminescence, 60 min; AID 488839; Q00535+Q15078; inhibition, % at 10 µM; hit rate 0.01% among 330,000;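 active = highest replicate inhibition of at least 50% and at least 75% of replicates reaching 50%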
Target sequence (Q00535 whole entry, looked up): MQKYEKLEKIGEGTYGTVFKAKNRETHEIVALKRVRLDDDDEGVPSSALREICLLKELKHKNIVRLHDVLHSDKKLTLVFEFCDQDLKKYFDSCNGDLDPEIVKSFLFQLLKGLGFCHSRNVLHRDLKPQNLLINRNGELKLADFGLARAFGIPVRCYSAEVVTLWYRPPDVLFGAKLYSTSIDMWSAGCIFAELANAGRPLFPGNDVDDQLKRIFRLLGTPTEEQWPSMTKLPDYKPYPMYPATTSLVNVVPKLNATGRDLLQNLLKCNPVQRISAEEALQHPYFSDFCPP
Target sequence (Q15078 whole entry, looked up): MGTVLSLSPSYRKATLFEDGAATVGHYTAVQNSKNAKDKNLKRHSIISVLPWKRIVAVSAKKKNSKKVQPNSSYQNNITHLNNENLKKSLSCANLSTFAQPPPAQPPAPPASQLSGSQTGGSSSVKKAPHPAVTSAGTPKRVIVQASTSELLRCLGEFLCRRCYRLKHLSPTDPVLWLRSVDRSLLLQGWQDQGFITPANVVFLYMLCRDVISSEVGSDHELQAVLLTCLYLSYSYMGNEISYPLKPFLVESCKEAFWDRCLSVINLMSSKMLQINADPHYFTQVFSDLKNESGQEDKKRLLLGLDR
dFosB activator = enhances mouse delta FosB homodimer DNA binding; P13346; purified delta FosB, TAMRA-CDK5 oligo fluorescence polarization; percent of positive-control signal above neutral wells; activation, % at 25 µM; hit rate 0.99% among 340,000;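 active = mean activation above about 17%, with every replicate also reaching it, limit read from the data, passing the limit was not always enough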
Each line names hits and unclear results; the compound was inactive in the other large screens.

COc1ccccc1NC(=O)Cn1ncc2c1-c1ccccc1OC2	none
Cc1ccc(NS(=O)(=O)c2cc([N+](=O)[O-])ccc2NNC(=S)Nc2cc(C)ccc2C)c(C)c1	SR-BI HDL uptake 79
CCCSc1nc(N)c2c3c(sc2n1)CN(C)CC3	none (no result: SR-BI uptake up, SR-BI HDL uptake)
O=C(COC(=O)COc1cccc(Br)c1)Nc1c(Cl)cccc1Cl	SR-BI uptake up 374, dFosB activator inconclusive
O=C(N/N=C/c1cc([N+](=O)[O-])ccc1O)c1ccc(COc2ccc3c(c2)CCC3)o1	SR-BI HDL uptake 136
Cc1ccc(-c2nn3c(C)nnc3s2)cc1NC(=O)c1ccc(-c2cccc(Cl)c2)o1	SR-BI HDL uptake 73
CCc1cc2cc3c(cc2nc1SCC(=O)Nc1nccs1)OCO3	none
CCOC(=O)c1nn2c(C(F)(F)F)cc(-c3ccc(OC)cc3)nc2c1Br	SR-BI HDL uptake 104
O=C(N/N=C/c1cc([N+](=O)[O-])ccc1O)C1CCCCC1	SR-BI HDL uptake 87
COc1ccccc1Nc1nnc(SCC(=O)Nc2cc(C)on2)s1	none
COc1ccc(-c2nc(C#N)c(NCc3cccnc3)o2)cc1OC	none
CC(=O)Nc1ccc(S(=O)(=O)NC2=NCN(c3ccc([N+](=O)[O-])cc3)CN2)cc1	dFosB activator 24 (no result: SR-BI uptake up)
Cc1cccc(C)c1OCc1cc(C(=O)N(C)Cc2nc3ccccc3[nH]2)no1	none
COc1cc(C(=O)Nc2sc3c(c2C#N)CCN(C(C)=O)C3)cc(OC)c1OC	SR-BI HDL uptake 78
Clc1ccccc1C1Nc2cccc3cccc(c23)N1	none
CCN1CCN(c2cc(C)c3cc(NC(=O)CCC(=O)Nc4ccc(OC)cc4OC)ccc3n2)CC1	none
c1ccc(CNc2nc(-c3cccnc3)nc3ccccc23)cc1	none
Cc1ccc(-c2nn3c(C)nnc3s2)cc1NC(=O)c1ccc(-c2ccc(Cl)cc2Cl)o1	SR-BI HDL uptake 79
COc1cc2c(cc1OC)C(C)=NCC2	none
Cc1cccc(/C=C2/Sc3ccc(C(=O)NCCCN4CCOCC4)cc3NC2=O)c1	dFosB activator 33
CCN1CCN(C(=O)CCc2nnc3ccc(N4CCC5(CC4)OCCO5)nn23)CC1	none (no result: CDK5 p35 inh)
CS(=O)(=O)N(CC(=O)Nc1ccc(Br)cc1)C1CCCCC1	none
COc1ccc(/C=C(/C#N)C(=O)Nc2ccc(C)cc2C)cc1C(=O)O	SR-BI uptake up 66
Cc1ccc(N(CCC(=O)N2CCOCC2)S(=O)(=O)c2ccccc2)cc1	none
COc1cc(C(=O)Oc2cc(C)cc(C)c2)cc(OC)c1OC	SR-BI HDL uptake 77
COc1cc2c(cc1OC)CN(c1ccc([N+](=O)[O-])cc1Cl)CC2	SR-BI HDL uptake 80.1
Oc1ccc(Nc2nc(N3CCCC3)c3ccccc3n2)cc1	dFosB activator 79.9
CCc1nnc(NC(=O)Cn2c(=O)oc3ccccc32)s1	none
O=C(N/N=C/c1cc([N+](=O)[O-])ccc1O)c1cccc(NC(=O)c2cccc(Cl)c2)c1	dFosB activator 57
COc1ccc(/C=C/C(=O)Oc2ccc(/C=N\NC(=O)c3ccc(F)cc3)cc2)cc1	none
Cc1ccnc(NS(=O)(=O)c2ccc(NC(=O)Cc3ccc(Br)cc3)cc2)n1	none
CCCn1c2ccccc2c2cnn(CC(=O)N3CCN(C4CCCCC4)CC3)c(=O)c21	none
COc1ccc(-c2cc(C(F)(F)F)n3nc(C(=O)NCCCn4ccnc4)cc3n2)cc1	none
CCOc1cc(C(=O)OCc2cc(=O)n3c(C)csc3n2)ccc1OC	SR-BI HDL uptake 77.8
O=C(O)c1ccc(OS(=O)(=O)c2ccc(Cl)s2)cc1	none
CC(=O)c1cccc(NC(=O)c2cccc(N3C(=O)c4ccccc4C3=O)c2)c1	dFosB activator 31.1 (no result: SR-BI uptake up)
N#Cc1nc(COc2ccc(Cl)cc2Cl)oc1N1CCN(c2ccccc2)CC1	SR-BI uptake up 117.5
O=C(Nc1ccc(N2CCCC2)cc1)c1cccc(Cl)c1	SR-BI HDL uptake 86.1
COc1ccccc1C(=O)NNC(=S)NC(=O)c1cccs1	none
c1ccc(CNc2nc(-c3ccccc3)nc3ccccc23)cc1	none
CC(=O)c1cccc(NC(=O)c2ccc3ccccc3c2)c1	SR-BI HDL uptake 71.5
CSc1ccccc1NC(=O)Nc1cccc(Cl)c1C	none
O=C(NN=Cc1cc(Cl)ccc1[N+](=O)[O-])c1cccc2ccccc12	none
O=C(N/C=N/OCc1ccc(Cl)cc1Cl)NOCc1ncc(C(F)(F)F)cc1Cl	SR-BI HDL uptake 83
COc1ccc(NC(=O)C(F)(F)F)cc1OC	SR-BI HDL uptake 77.8
Cc1cc2cc3c(cc2nc1SCC(=O)OC(C)C)OCO3	SR-BI HDL uptake 78.2
Cc1ccc2c(c1)N(CC(=O)NC1CCC(C)CC1)C(=O)c1cccnc1O2 (stereo not drawn)	none
CN1CCN(c2ncnc3c2c(-c2ccccc2)cn3-c2ccc(F)cc2)CC1	none
COc1cc(C2Nc3cccc4cccc(c34)N2)cc(OC)c1O	dFosB activator 41
Cc1ccc([N+](=O)[O-])cc1S(=O)(=O)Nc1ccc(C(=O)N2CCN(C(=O)c3ccco3)CC2)cc1	none
Cc1ccc(S(=O)(=O)N2CC=C(c3c(C)n(C)c4ccccc34)CC2)cc1	none
Cc1ccc(N2CC(C(=O)Nc3cccc(C(=O)NC4CC4)c3)CC2=O)cc1 (stereo not drawn)	none
COc1ccc(C(=O)Nc2ccccc2C(=O)NC(Cc2ccc(O)cc2)C(=O)NNC(=O)c2ccccc2)cc1 (stereo not drawn)	none
COc1ccc(O)c(/C=N/NC(=O)c2ccc(CSc3nc(C)cc(C)n3)cc2)c1	SR-BI HDL uptake 125.3
CCOC(=O)c1ccc(S(=O)(=O)N2CCN(Cc3cc4c(cc3O)OCO4)CC2)cc1	none
O=C(CSc1n[nH]c(-c2ccccn2)n1)Nc1cccc(Cl)c1	none
COc1cc2[nH]c(=S)nc(NCc3cccc(Cl)c3)c2cc1OC	none
O=C(c1ccco1)N1CCN(C(=O)C2CCCc3c2[nH]c2ccc(Cl)cc32)CC1 (stereo not drawn)	SR-BI HDL uptake 83
NC(N)=NS(=O)(=O)c1ccc(NC(=S)NC(=O)/C=C/c2cccs2)cc1	dFosB activator 62.2
CN(CC(=O)Nc1cccc(F)c1)C(=O)c1ccc(COc2ccccc2)o1	none
COc1ccc(/C=C/C(=O)Oc2cccc(/C=N/NC(=O)c3cccc(F)c3)c2)cc1	SR-BI HDL uptake 73
CCN=c1scc(C)n1/N=C/c1cc(Br)c(O)c(OC)c1	SR-BI HDL uptake 72
CC(=C/c1ccccc1)/C=N/NC(=O)c1nnn(-c2nonc2N)c1CN1CCC(C)CC1	none
Fc1ccc(C2Nc3cccc4cccc(c34)N2)cc1	dFosB activator 25
COc1ccc(-c2nc(C#N)c(NCc3ccc(F)cc3)o2)cc1OC	SR-BI HDL uptake 74

Screens from PubChem.
